pKi: −log10 of the molar value.
Target: Delta-type opioid receptor (Rattus norvegicus, UniProt P33533)
Experiment: Displacement of [3H]DPDPE from rat cortex delta opioid receptor after 2.5 hrs by liquid scintillation counting analysis

Sequence of Delta-type opioid receptor (Rattus norvegicus, UniProt P33533) (P33533 whole entry): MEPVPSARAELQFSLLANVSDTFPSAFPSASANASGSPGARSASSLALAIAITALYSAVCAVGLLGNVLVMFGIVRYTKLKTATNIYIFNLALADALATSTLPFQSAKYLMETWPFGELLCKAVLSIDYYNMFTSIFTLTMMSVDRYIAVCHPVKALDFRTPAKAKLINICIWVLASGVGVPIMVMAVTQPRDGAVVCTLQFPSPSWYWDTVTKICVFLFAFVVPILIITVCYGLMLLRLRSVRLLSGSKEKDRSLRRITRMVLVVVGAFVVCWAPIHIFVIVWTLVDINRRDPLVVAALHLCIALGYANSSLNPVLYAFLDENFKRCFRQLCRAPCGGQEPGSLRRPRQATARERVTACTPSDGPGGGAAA

Row | Structure (SMILES) | pKi
1 | NC(=O)C(Cc1ccc(F)cc1)NC(=O)[C@H](O)[C@H](Cc1ccccc1)NC(=O)[C@@H]1CCCN1C(=O)[C@@H](N)Cc1ccc(O)cc1 (stereo partly drawn) | 6.08
2 | NC(=O)[C@H](Cc1ccccc1)NC(=O)C[C@H](Cc1ccccc1)NC(=O)[C@@H]1CCCN1C(=O)[C@@H](N)Cc1ccc(O)cc1 | 6.41
3 | NC(=O)[C@H](Cc1ccccc1)NC(=O)[C@H](O)[C@@H](Cc1ccccc1)NC(=O)[C@@H]1CCCN1C(=O)[C@@H](N)Cc1ccc(O)cc1 | 5.91
4 | N=C(N)NCCC[C@H](NC(=O)[C@H](O)[C@H](Cc1ccccc1)NC(=O)[C@@H]1CCCN1C(=O)[C@@H](N)Cc1ccc(O)cc1)C(N)=O | 6.32
5 | NC(=O)[C@H](Cc1ccccc1)NC(=O)[C@@H](O)[C@@H](Cc1ccccc1)NC(=O)[C@@H]1CCCN1C(=O)[C@@H](N)Cc1ccc(O)cc1 | 6.23
6 | NC(=O)[C@H](Cc1ccccc1)NC(=O)[C@@H](O)[C@H](Cc1ccccc1)NC(=O)[C@@H]1CCCN1C(=O)[C@@H](N)Cc1ccc(O)cc1 | 5.75
7 | NC(=O)[C@@H](O)[C@@H](Cc1ccccc1)NC(=O)[C@H](Cc1c[nH]c2ccccc12)NC(=O)[C@@H]1CCCN1C(=O)[C@@H](N)Cc1ccc(O)cc1 | 6.54
8 | NC(=O)C[C@H](Cc1ccccc1)NC(=O)[C@H](Cc1ccccc1)NC(=O)[C@@H]1CCCN1C(=O)[C@@H](N)Cc1ccc(O)cc1 | 5.60
9 | NC(=O)C(Cc1ccc2ccccc2c1)NC(=O)[C@H](O)[C@H](Cc1ccccc1)NC(=O)[C@@H]1CCCN1C(=O)[C@@H](N)Cc1ccc(O)cc1 (stereo partly drawn) | 6.12

Target: Mu-type opioid receptor (Rattus norvegicus, UniProt P33535)
Sequence (P33535 whole entry): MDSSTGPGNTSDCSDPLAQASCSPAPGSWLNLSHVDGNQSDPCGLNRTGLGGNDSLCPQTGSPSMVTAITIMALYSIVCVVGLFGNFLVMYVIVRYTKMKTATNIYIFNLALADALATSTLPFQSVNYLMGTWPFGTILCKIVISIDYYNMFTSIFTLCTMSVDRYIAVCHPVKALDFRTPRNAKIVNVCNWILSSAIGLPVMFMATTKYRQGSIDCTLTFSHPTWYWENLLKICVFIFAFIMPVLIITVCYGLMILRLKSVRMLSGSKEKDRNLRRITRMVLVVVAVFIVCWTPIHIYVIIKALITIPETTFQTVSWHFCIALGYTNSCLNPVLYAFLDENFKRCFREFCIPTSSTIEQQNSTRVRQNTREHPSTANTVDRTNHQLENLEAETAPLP
Experiment: Displacement of [3H]DAMGO from rat cortex mu opioid receptor after 30 mins by liquid scintillation counting analysis
Method in brief: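 Rat cortex membranes prepared in 50 mM Tris pH 7.4, spun 16,500 rpm for 10 min, and incubated 30 min at 37 °C. Competition against [³H]DAMGO. Assay ended by filtration on BSA-soaked GF/B filters. Ki values are means of two experiments.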

Row | Structure (SMILES) | pKi
10 | NC(=O)[C@H](O)[C@H](Cc1ccccc1)NC(=O)[C@H](Cc1ccccc1)NC(=O)[C@@H]1CCCN1C(=O)[C@@H](N)Cc1ccc(O)cc1 | 7.48
11 | NC(=O)C(Cc1ccc(F)cc1)NC(=O)[C@H](O)[C@H](Cc1ccccc1)NC(=O)[C@@H]1CCCN1C(=O)[C@@H](N)Cc1ccc(O)cc1 (stereo partly drawn) | 6.68
12 | NC(=O)[C@H](Cc1ccccc1)NC(=O)C[C@H](Cc1ccccc1)NC(=O)[C@@H]1CCCN1C(=O)[C@@H](N)Cc1ccc(O)cc1 | 7.62
13 | NC(=O)[C@H](Cc1ccccc1)NC(=O)[C@H](O)[C@@H](Cc1ccccc1)NC(=O)[C@@H]1CCCN1C(=O)[C@@H](N)Cc1ccc(O)cc1 | 5.68
14 | NC(=O)[C@H](Cc1c[nH]c2ccccc12)NC(=O)[C@H](O)[C@H](Cc1ccccc1)NC(=O)[C@@H]1CCCN1C(=O)[C@@H](N)Cc1ccc(O)cc1 | 7.89
15 | NC(=O)[C@H](O)[C@@H](Cc1ccccc1)NC(=O)[C@H](Cc1ccccc1)NC(=O)[C@@H]1CCCN1C(=O)[C@@H](N)Cc1ccc(O)cc1 | 6.35
16 | N=C(N)NCCC[C@H](NC(=O)[C@H](O)[C@H](Cc1ccccc1)NC(=O)[C@@H]1CCCN1C(=O)[C@@H](N)Cc1ccc(O)cc1)C(N)=O | 7.07
17 | NC(=O)[C@H](Cc1ccccc1)NC(=O)[C@@H](O)[C@@H](Cc1ccccc1)NC(=O)[C@@H]1CCCN1C(=O)[C@@H](N)Cc1ccc(O)cc1 | 6.69
18 | NC(=O)[C@H](Cc1ccccc1)NC(=O)[C@@H](O)[C@H](Cc1ccccc1)NC(=O)[C@@H]1CCCN1C(=O)[C@@H](N)Cc1ccc(O)cc1 | 6.30
19 | NC(=O)[C@@H](O)[C@@H](Cc1ccccc1)NC(=O)[C@H](Cc1ccccc1)NC(=O)[C@@H]1CCCN1C(=O)[C@@H](N)Cc1ccc(O)cc1 | 6.49
20 | NC(=O)[C@@H](O)[C@@H](Cc1ccccc1)NC(=O)[C@H](Cc1c[nH]c2ccccc12)NC(=O)[C@@H]1CCCN1C(=O)[C@@H](N)Cc1ccc(O)cc1 | 6.75
21 | NC(=O)C[C@H](Cc1ccccc1)NC(=O)[C@H](Cc1ccccc1)NC(=O)[C@@H]1CCCN1C(=O)[C@@H](N)Cc1ccc(O)cc1 | 7.64
22 | NC(=O)C(Cc1ccc2ccccc2c1)NC(=O)[C@H](O)[C@H](Cc1ccccc1)NC(=O)[C@@H]1CCCN1C(=O)[C@@H](N)Cc1ccc(O)cc1 (stereo partly drawn) | 7.41

Target: Delta-type opioid receptor (Homo sapiens, UniProt P41143)
Sequence (P41143 whole entry): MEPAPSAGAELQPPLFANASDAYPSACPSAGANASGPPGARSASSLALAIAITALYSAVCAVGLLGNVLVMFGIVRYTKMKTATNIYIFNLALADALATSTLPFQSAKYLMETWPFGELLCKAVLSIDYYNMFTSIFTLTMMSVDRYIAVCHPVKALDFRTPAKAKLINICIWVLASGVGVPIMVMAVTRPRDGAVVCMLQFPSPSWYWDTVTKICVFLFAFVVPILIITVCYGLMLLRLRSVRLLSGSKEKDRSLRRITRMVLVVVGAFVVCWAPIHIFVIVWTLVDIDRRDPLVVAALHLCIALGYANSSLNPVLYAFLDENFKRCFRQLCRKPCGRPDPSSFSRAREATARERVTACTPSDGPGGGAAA
Experiment: Agonist activity at delta opioid receptor (unknown origin) expressed in CHO cells assessed as change in cell morphology at 3.3 uM measured over 30 mins by label free binding assay relative to DPDPE
Format: cell-based
Method in brief: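 Label-free biosensor (BIND) measuring cell spreading as increase in peak wavelength value. MOR in HEK293 cells, DOR in CHO cells, seeded 2 × 10⁴/well on fibronectin/collagen/albumin-coated plates and incubated overnight. Assay buffer was HBSS with 0.5–1% DMSO, equilibrated 30 min at room temperature before a baseline read. Compound added to a final 3.3 µM and read over 30 min. Response given as % of DAMGO 300 nM (MOR, n = 2) or DPDPE 10 nM (DOR, n = 4).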

Row | Structure (SMILES) | Activity [%]
23 | NC(=O)[C@H](Cc1ccccc1)NC(=O)[C@H](Cc1c[nH]c2ccccc12)NC(=O)[C@@H]1CCCN1C(=O)[C@@H](N)Cc1ccc(O)cc1 | 49

— ChEMBL document CHEMBL3407426, “Synthesis and biological evaluations of novel endomorphin analogues containing α-hydroxy-β-phenylalanine (AHPBA) displaying mixed μ/δ opioid receptor agonist and δ opioid receptor antagonist activities” (Eur J Med Chem, 2015)
